Rows were chosen to be rich in hits. Some 2.1% of all compounds tested hit in one or more screens of this group.
CXCR6 block: CXCR6 (human) receptor inhibition | 0.36% of 360,000 active | inhibition, % at 20 µM | CHO-K1 PathHunter CXCR6 beta-arrestin, luminescence | O00574; in the data active means inhibition above about 34%, passing the limit was not always enough;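 further: antagonist mode with CXCL16 agonist at 10 nM final; 0% = 10 nM CXCL16 with DMSO and 100% = unstimulated wells without agonist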
EBI2 antag: blocks human EBI2 receptor beta-arrestin signaling; EBI2 beta-arrestin recruitment, luminescence, 7a,25-OHC stimulated; inhibition, % at 5 µM; 0.81% of 360,000 active; in the data active means inhibition above about 38%;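 further: enzyme fragment complementation signal reports receptor beta-arrestin coupling in cells; 0% = agonist plus DMSO wells and 100% = wells without agonist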
m5-HT2A agonist: agonists of mouse serotonin 5-HT2A receptor (HTR2A); P35363; CHO-K1 mHTR2A beta-arrestin complementation, luminescence; percent of 30 µM serotonin response; activation, % at 7.6 µM; 0.66% of 360,000 active; AID 624169;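 active means activation above a run cutoff, the mean activation of all tested compounds plus 3 SD, cut at about 14% in these data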;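 further: 0% = plate median of compound wells and 100% = 30 µM serotonin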
APJ antagonist: antagonists of human APJ apelin receptor; CHO-K1 APJ beta-arrestin complementation, luminescence; inhibition, % at 20 µM; 0.32% of 330,000 active; AID 2521;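 active means inhibition above about 40% at 20 µM, limit read from the data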;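 further: cells challenged with 10 nM apelin-13 agonist together with compound; plate controls were apelin-13 plus DMSO wells for no effect and DMSO wells lacking apelin-13 for full effect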
Target sequence (P35414 whole entry, looked up): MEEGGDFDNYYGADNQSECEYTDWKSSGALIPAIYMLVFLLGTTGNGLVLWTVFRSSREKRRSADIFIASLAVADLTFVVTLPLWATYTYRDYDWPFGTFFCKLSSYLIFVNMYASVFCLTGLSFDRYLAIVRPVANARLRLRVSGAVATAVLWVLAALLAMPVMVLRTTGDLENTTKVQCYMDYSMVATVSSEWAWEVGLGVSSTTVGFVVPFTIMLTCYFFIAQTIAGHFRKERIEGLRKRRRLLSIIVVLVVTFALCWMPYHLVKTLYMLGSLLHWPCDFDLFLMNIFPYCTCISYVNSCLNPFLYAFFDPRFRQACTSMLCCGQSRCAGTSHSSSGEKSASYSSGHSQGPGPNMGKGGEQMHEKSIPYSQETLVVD
CCR6 antag: antagonists of human CCR6 receptor; CHO-K1 CCR6 PathHunter beta-arrestin, luminescence, CCL20-stimulated; inhibition, % at 20 µM; 0.49% of 340,000 active; AID 493098;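 active means compounds whose inhibition of the agonist-driven luminescence signal at 20 µM reaches about 50%, limit read from the data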;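 further: cells stimulated with CCL20 at 14 nM final; plate controls were DMSO with CCL20 for no effect and DMSO without agonist for full effect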
Target sequence (P51684 whole entry, looked up): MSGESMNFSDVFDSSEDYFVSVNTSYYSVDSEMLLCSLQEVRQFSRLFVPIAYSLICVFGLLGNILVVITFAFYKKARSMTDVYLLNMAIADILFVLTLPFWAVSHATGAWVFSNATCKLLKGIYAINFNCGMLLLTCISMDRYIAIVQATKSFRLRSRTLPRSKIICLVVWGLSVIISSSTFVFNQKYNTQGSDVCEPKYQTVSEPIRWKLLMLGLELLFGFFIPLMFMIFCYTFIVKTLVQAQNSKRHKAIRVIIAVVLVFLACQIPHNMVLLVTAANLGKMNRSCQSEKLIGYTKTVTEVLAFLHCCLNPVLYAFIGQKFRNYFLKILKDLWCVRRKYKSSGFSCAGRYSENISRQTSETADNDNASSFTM
APJ ag: activates the human apelin receptor APJ; CHO-K1 APJ PathHunter beta-arrestin, luminescence; 0% DMSO wells, 100% apelin; activation, % at 20 µM; 0.11% of 330,000 active; AID 2520;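 active means activation more than six SD over the plate average, tested at 20 µM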;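 further: 0% = DMSO alone and 100% = apelin-13 at 10 nM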
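Test system – PathHunter CHO-K1 APJ (AGTRL-1) beta-arrestin reporter cells · Input – 1000 cells/well · Compound – single test compound dose, 20 µM final, 1% DMSO · Times – compound stimulation 90 min at 25 °C, detection 60 min · Technique – beta-gal luminescence · Read-out basis – APJ–arrestin association signal · Control set – negative DMSO alone, positive Apelin-13 at 10 nM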
EBI2 conf: confirmation of human EBI2 receptor antagonists; inhibition, % at 5 µM; shares compounds with EBI2 antag; EBI2 beta-arrestin luminescence, 7a,25-OHC antagonism; 29% of 2,400 active;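 active means inhibition of at least 50%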
EBI2 agonist: counter-screen for EBI2 antagonists: EBI2 agonist activity; shares compounds with EBI2 antag; activation, % at 5 µM; AID 652000; 2,400 tested, under 10 active; EBI2-expressing cells, agonist mode, luminescence, 60 min; 0% vehicle, 100% 7α,25-dihydroxycholesterol control;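 active means activation of at least 50%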
bGal cs: beta-galactosidase inhibition counter-screen | shares compounds with EBI2 antag | purified beta-galactosidase, luminescent Galacton Star, 15 min | inhibition, % at 5 µM | 1% of 2,400 active | AID 652176;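 active means replicate-average signal at least 3 plate SD below neutral wells, shown as high inhibition, flagging enzyme-inhibiting false positives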;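 further: 0% = DMSO wells with enzyme and 100% = wells lacking enzyme; higher means stronger loss of beta-gal luminescence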
Starred values were filed as active, the others as inactive; nt = not tested or not shown.

SMILES | CXCR6 block | EBI2 antag | m5-HT2A agonist | APJ antagonist | CCR6 antag | APJ ag | EBI2 conf | EBI2 agonist | bGal cs
COc1ccc(/C=C2\C(=O)ON=C2c2ccccc2)cc1 | -6 | -7 | 8 | -1 | -12 | 2 | nt | nt | nt
Cc1cc(C)c(S(=O)(=O)N2CCN(C(=O)CCOc3ccccc3C)CC2)c(C)c1 | 0 | 81* | -5 | -4 | 7 | -3 | 46 | 2 | 8
O=C1CSC(c2ccccc2F)N1c1ccccc1F (centres undefined) | 5 | -5 | 7 | 8 | 10 | -2 | nt | nt | nt
Cc1ccc(C(=O)N2CCC(C(=O)c3c(C)cc(C)cc3C)CC2)cc1 | -11 | 43* | -3 | -8 | 0 | 0 | 14 | 0 | -11
CC(=O)N1CCC(C(=O)c2ccc(Cl)cc2)CC1 | -5 | 1 | 2 | -4 | -4 | -8 | nt | nt | nt
COc1cc(NC(=O)CCc2nnc3ccc(N4CCCC4)nn23)cc(OC)c1OC | -16 | 3 | 0 | 14 | 4 | -2 | nt | nt | nt
Cc1ccc(CC(CC(=O)O)C(=O)NCc2ccccc2)cc1 (centres undefined) | 8 | -9 | -1 | -9 | -6 | 0 | nt | nt | nt
O=C(Nc1cccnc1)c1ccc(-c2cc(Cl)ccc2Cl)o1 | 3 | 12 | 0 | -9 | 12 | 4 | nt | nt | nt
CCN1/C(=C\C(=S)Nc2ccccc2)Sc2ccccc21 | 1 | 11 | 4 | 19 | 18 | -3 | nt | nt | nt
CNC(=S)N1N=C(c2cccs2)CC1c1ccc(OC)cc1 (centres undefined) | -8 | 13 | -7 | 12 | -1 | 1 | nt | nt | nt
CCCCCN(C(=O)CCC(=O)OCC(=O)N(CC#N)c1ccccc1)c1c(N)n(CCCC)c(=O)[nH]c1=O | 0 | 4 | 6 | 10 | 7 | -5 | nt | nt | nt
CCCn1ncc(/C=N/O)c1C | 4 | -9 | 0 | 9 | 7 | -2 | nt | nt | nt
CCc1cccc(NC(=O)CC2Oc3ccccc3NC2=O)c1 (centres undefined) | 15 | -4 | 8 | -7 | 5 | -5 | nt | nt | nt
CNC(=S)N1N=C(c2ccc(OC)cc2)CC1c1ccc(N(C)C)cc1 (centres undefined) | 4 | 87* | -9 | 3 | 21 | -5 | 81* | 2 | 2
CN(C)C(=O)C#Cc1ccccc1 | -2 | -9 | 1 | 12 | 8 | -2 | nt | nt | nt
COCc1cc(C)nc(OCC(=O)N/N=C/c2ccc(OC)c(OC)c2)c1C#N | 4 | -1 | 12 | 5 | 9 | 0 | nt | nt | nt
c1ccc(Oc2ncnc3oc(-c4ccccc4)cc23)cc1 | 2 | 50* | 3 | 16 | -4 | -1 | 47 | 0 | 3
CC1CCCCC1NC(=O)COc1cccnc1[N+](=O)[O-] (centres undefined) | -3 | -8 | 3 | 8 | 10 | -1 | nt | nt | nt
O=C(c1ccc(-c2ccccc2)cc1)N1CCN(c2ncccn2)CC1 | 2 | 49* | -3 | 0 | -10 | -7 | 33 | 0 | 2
COc1ccc(-c2c(C)nc(N)nc2-c2ccc(OCc3ccc(C)cc3)cc2O)cc1OC | 20 | 37 | -1 | -7 | 8 | 1 | nt | nt | nt
COc1ccc(C(=O)NC(=S)NNC(=O)c2c(-c3ccccc3)noc2C)cc1OC | 24 | -1 | -3 | 26 | 25 | -8 | nt | nt | nt
Cc1cc(OCC(=O)N(C)C2CCCCC2)ccc1Cl | 8 | 74* | -2 | -2 | 19 | -3 | 35 | 1 | -12
CC12CCC(C(NC(=S)NN)C1=O)C2(C)C (centres undefined) | -2 | -1 | 0 | nt | 0 | nt | nt | nt | nt
CCCCn1nnnc1C(c1cc2ccccc2o1)N1CCN(c2ncccc2C#N)CC1 (centres undefined) | 2 | 48* | 2 | nt | nt | nt | 37 | 0 | -16
Cc1cc(NC(=O)c2ccc([N+](=O)[O-])cc2Cl)no1 | -24 | -10 | 4 | -27 | -4 | 0 | nt | nt | nt
SMILES | CXCR6 block | EBI2 antag | m5-HT2A agonist | APJ antagonist | CCR6 antag | APJ ag | EBI2 conf | EBI2 agonist | bGal cs
O=C(CNC(=O)c1cccs1)OCC(=O)c1ccc([N+](=O)[O-])cc1 | -2 | 2 | 2 | -40 | -8 | 0 | nt | nt | nt
O=C(/C=C/c1cccs1)N1CCN(c2ccc(F)cc2)CC1 | 5 | 55* | -5 | 17 | 22 | 2 | 36 | 1 | 7
O=C(Nc1ccccc1-c1ccccc1)c1ccccc1 | -4 | -1 | -4 | 10 | 6 | -3 | nt | nt | nt
COc1ccc([C@H]2CC(=O)C=C(c3ccc(OC(F)(F)F)cc3)C2)cc1 | 2 | 68* | -5 | 15 | 14 | -2 | 40 | -1 | -9
CCN(Cc1ccccc1)C(c1cccs1)c1nnnn1C1CCCCC1 (centres undefined) | 16 | 49* | 1 | 19 | 29 | -2 | 19 | -1 | -13
COc1ccc(N2CCN(C(=O)c3cc(=O)c4ccc(C)cc4o3)CC2)cc1 | -14 | 50* | -8 | 10 | -6 | -2 | 49 | -2 | -16
Cc1nc(N2CCC(C)CC2)c2c(C)c(C(=O)Nc3ccccc3C(F)(F)F)sc2n1 | -14 | 45* | 5 | -19 | -1 | 1 | 15 | 0 | -10
COc1ccc(N2C(=O)CC(Cc3ccc(Br)cc3)C2=O)cc1 (centres undefined) | -3 | 8 | 0 | 18 | -1 | -2 | nt | nt | nt
Cc1ccc(OCC(=O)N2CCN(C(=O)c3ccc([N+](=O)[O-])cc3)CC2)cc1 | -5 | 83* | 1 | 4 | -1 | -3 | 58* | -2 | -10
COc1ccc(-c2cc3nc(-c4ccccc4)cc(N4CCCC(O)C4)n3n2)cc1 (centres undefined) | -14 | 66* | 10 | -4 | -10 | 2 | 55* | 1 | 6
COc1ccc(NC(=O)c2ccc3c(c2)C(=O)N(Cc2cccnc2)C3=O)cc1 | 4 | 53* | 2 | 13 | -12 | -4 | 23 | 2 | 6
COc1ccccc1CC(=O)Nc1ccc(NC(=O)c2cccs2)cc1 | -11 | 7 | -2 | 3 | -2 | 3 | nt | nt | nt
CCOc1cccc(CN2CCC(N3CCC(C(=O)NCC4CCCO4)CC3)CC2)c1 (centres undefined) | 2 | -5 | 6 | -7 | -4 | -1 | nt | nt | nt
CC(=O)N1CCOc2ccc(S(=O)(=O)N3CCC(C(=O)NCc4ccccc4)CC3)cc21 | 1 | 65* | -6 | 3 | -6 | -2 | 50 | 0 | -14
C(=C\c1ccccc1)/CN1CCN(C(c2cccs2)c2nnnn2-c2ccc3c(c2)OCCO3)CC1 (centres undefined) | 8 | 72* | -10 | nt | nt | nt | 30 | 0 | -17
O=C1C=C(c2ccc3c(c2)oc2ccccc23)C[C@@H](c2ccc3c(c2)OCO3)C1 | 2 | 71* | 4 | 7 | 17 | -6 | 64* | 1 | -3
